From ChEMBL document CHEMBL1772954, “Antifungal, cytotoxic and SAR studies of a series of N-alkyl, N-aryl and N-alkylphenyl-1,4-pyrrolediones and related compounds” (Bioorg Med Chem, 2011)
Values after ≈ are worked out from the molar mass of the structure shown.

Columns and labels:
Nannizzia gypsea = assay: Antifungal activity against Microsporum gypseum C 115 2000; format: functional
Procedure, shortened: (§1)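 Dermatophytes tested by CLSI M38-A2 microdilution in MOPS-buffered RPMI-1640 at pH 7.0. Inoculum 1-5 × 10^3 CFU/mL; compounds 250 to 0.24 µg/ml in twofold steps, final DMSO <1%. Incubated at 28 °C in a moist, dark chamber and read according to control growth. MIC is the lowest concentration with complete inhibition. MFC is the lowest concentration with no growth after duplicate subculture on SDA.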

Aspergillus niger = assay: Antifungal activity against Aspergillus niger ATCC 9029; format: functional
Procedure, shortened: (§2)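 Broth microdilution per CLSI M38-A2 in RPMI-1640 with MOPS at pH 7.0. Inoculum 1-5 × 10^3 CFU/mL, with twofold compound dilutions spanning 250-0.24 µg/ml (final DMSO <1%). Plates incubated at 35 °C, moist and dark, and read when the control fungus had grown. MIC is total growth inhibition. MFC comes from subculturing clear wells in duplicate onto SDA.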

Cryptococcus neoformans = assay: Antifungal activity against Cryptococcus neoformans ATCC 32264; format: functional
Procedure, shortened: (§3)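 CLSI M27-A3 broth microdilution in RPMI-1640 buffered to pH 7.0 with MOPS. Inoculum 1-5 × 10^3 CFU/mL. Compound twofold dilutions from 250 to 0.24 µg/ml, final DMSO <1%. Incubated at 35 °C in a moist, dark chamber and read at 48 h. MIC is the lowest concentration giving total growth inhibition. For MFC, 5 µL from clear wells was plated in duplicate on SDA; MFC is the lowest concentration with no growth.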

Saccharomyces cerevisiae = assay: Antifungal activity against Saccharomyces cerevisiae ATCC 9763; format: functional; procedure, shortened: as §3
SF-268 = assay: Cytotoxicity against human SF268 cells assessed as cell growth after 2 days by sulforhodamine B assay; format: functional; details: SF-268, 48 h
Procedure, shortened: (§4)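 NCI cell lines were run by the Monks method: cells were plated with compounds from DMSO stocks and incubated 2 days at 37 °C in 5% CO2, in duplicate. Cells were fixed with cold TCA, stained with 0.4% SRB, and the bound dye was solubilized in 10 mM tris-base and read at 515 nm. The zero-day control was subtracted, and GI50 was taken from the curves.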

Aspergillus fumigatus = assay: Antifungal activity against Aspergillus fumigatus ATCC 26934; format: functional; procedure, shortened: as §2
[1] = tested on: Trichophyton mentagrophytes; assay: Antifungal activity against Trichophyton mentagrophytes ATCC 9972; format: functional; procedure, shortened: as §1
Candida albicans = assay: Antifungal activity against Candida albicans ATCC 10213; format: functional; procedure, shortened: as §3
[2] = Cytotoxicity against human erythrocytes assessed as hemolysis by spectrometric analysis; format: cell-based, Erythrocyte
Procedure, shortened: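 Human heparinized red blood cells were washed in PBS at pH 7.0 and suspended at 4% in sterile 5% glucose. Compounds from DMSO stocks were diluted in 5% glucose to final concentrations of 250 to 0.24 µg/ml and incubated with the cells at 37 °C. Released hemoglobin was read at 540 nm. HC50 is the concentration giving 50% lysis relative to the drug-free value.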

Aspergillus flavus = assay: Antifungal activity against Aspergillus flavus ATCC 9170; format: functional; procedure, shortened: as §2
Candida tropicalis = assay: Antifungal activity against Candida tropicalis C 131 2000; format: functional; procedure, shortened: as §3
NCI-H460 = assay: Cytotoxicity against human H460 cells assessed as cell growth after 2 days by sulforhodamine B assay; format: functional; details: NCI-H460, 48 h; procedure, shortened: as §4
MCF7 = assay: Cytotoxicity against human MCF7 cells assessed as cell growth after 2 days by sulforhodamine B assay; format: functional; details: MCF7, 48 h; procedure, shortened: as §4
Trichophyton rubrum = assay: Antifungal activity against Trichophyton rubrum C 113 2000; format: functional; procedure, shortened: as §1

| Compound | MFC (Nannizzia gypsea) | MIC (Nannizzia gypsea) | MFC (Aspergillus niger) | MIC (Aspergillus niger) | MFC (Cryptococcus neoformans) | MIC (Cryptococcus neoformans) | MFC (Saccharomyces cerevisiae) | MIC (Saccharomyces cerevisiae) | GI50 (SF-268) | MFC (Aspergillus fumigatus) | MIC (Aspergillus fumigatus) | MFC [1] | MIC [1] | MFC (Candida albicans) | MIC (Candida albicans) | HC50 [2] | MFC (Aspergillus flavus) | MIC (Aspergillus flavus) | MFC (Candida tropicalis) | GI50 (NCI-H460) | other results |
| --- | --- | --- | --- | --- | --- | --- | --- | --- | --- | --- | --- | --- | --- | --- | --- | --- | --- | --- | --- | --- | --- |
| CC(C)(C)c1ccccc1N1C(=O)C=CC1=O | 3.9 µg/mL (≈ 17 µM) | 1.95 µg/mL (≈ 8.5 µM) | 125 µg/mL (≈ 545 µM) | 62.5 µg/mL (≈ 273 µM) | 7.81 µg/mL (≈ 34.1 µM) | 3.9 µg/mL (≈ 17 µM) | 7.81 µg/mL (≈ 34.1 µM) | 3.9 µg/mL (≈ 17 µM) | > 10 µg/mL | 31.2 µg/mL (≈ 136 µM) | 15.6 µg/mL (≈ 68.2 µM) | 3.9 µg/mL (≈ 17 µM) | 1.95 µg/mL (≈ 8.5 µM) | 3.9 µg/mL (≈ 17 µM) | 3.9 µg/mL (≈ 17 µM) | > 250 µg/mL | 62.5 µg/mL (≈ 273 µM) | 62.5 µg/mL (≈ 273 µM) | 3.9 µg/mL (≈ 17 µM) | > 10 µg/mL | MIC (Candida tropicalis): 3.9 µg/mL (≈ 17 µM); GI50 (MCF7): > 10 µg/mL; MFC (Trichophyton rubrum): 3.9 µg/mL (≈ 17 µM); MIC (Trichophyton rubrum): 1.95 µg/mL (≈ 8.5 µM) |
| CC1=CC(=O)N(c2ccccc2)C1=O | 15.6 µg/mL (≈ 83.5 µM) | 7.81 µg/mL (≈ 41.7 µM) | 250 µg/mL (≈ 1340 µM) | 125 µg/mL (≈ 668 µM) | 62.5 µg/mL (≈ 334 µM) | 31.2 µg/mL (≈ 167 µM) | 125 µg/mL (≈ 668 µM) | 31.2 µg/mL (≈ 167 µM) | > 10 µg/mL | 62.5 µg/mL (≈ 334 µM) | 31.2 µg/mL (≈ 167 µM) | 62.5 µg/mL (≈ 334 µM) | 31.2 µg/mL (≈ 167 µM) | 125 µg/mL (≈ 668 µM) | 62.5 µg/mL (≈ 334 µM) | > 250 µg/mL | 125 µg/mL (≈ 668 µM) | 62.5 µg/mL (≈ 334 µM) | 125 µg/mL (≈ 668 µM) | > 10 µg/mL | MIC (Candida tropicalis): 62.5 µg/mL (≈ 334 µM); GI50 (MCF7): > 10 µg/mL; MFC (Trichophyton rubrum): 15.6 µg/mL (≈ 83.5 µM); MIC (Trichophyton rubrum): 7.81 µg/mL (≈ 41.7 µM) |
| O=C1C(Cl)=C(Cl)C(=O)N1Cc1ccccc1 | 31.2 µg/mL (≈ 122 µM) | 15.6 µg/mL (≈ 61 µM) | 62.5 µg/mL (≈ 244 µM) | 31.2 µg/mL (≈ 122 µM) | 15.6 µg/mL (≈ 61 µM) | 7.81 µg/mL (≈ 30.5 µM) | 15.6 µg/mL (≈ 61 µM) | 7.81 µg/mL (≈ 30.5 µM) | > 10 µg/mL | 31.2 µg/mL (≈ 122 µM) | 15.6 µg/mL (≈ 61 µM) | 15.6 µg/mL (≈ 61 µM) | 7.81 µg/mL (≈ 30.5 µM) | 31.2 µg/mL (≈ 122 µM) | 15.6 µg/mL (≈ 61 µM) | > 250 µg/mL | 31.2 µg/mL (≈ 122 µM) | 31.2 µg/mL (≈ 122 µM) | 31.2 µg/mL (≈ 122 µM) | > 10 µg/mL | MIC (Candida tropicalis): 31.2 µg/mL (≈ 122 µM); GI50 (MCF7): > 10 µg/mL; MFC (Trichophyton rubrum): 15.6 µg/mL (≈ 61 µM); MIC (Trichophyton rubrum): 7.81 µg/mL (≈ 30.5 µM) |
| O=C1C=CC(=O)N1c1ccccc1 | 15.6 µg/mL (≈ 90.3 µM) | 7.81 µg/mL (≈ 45.1 µM) | 62.5 µg/mL (≈ 361 µM) | 31.2 µg/mL (≈ 180 µM) | 62.5 µg/mL (≈ 361 µM) | 15.6 µg/mL (≈ 90.3 µM) | 7.81 µg/mL (≈ 45.1 µM) | 3.9 µg/mL (≈ 22.5 µM) | > 10 µg/mL | > 250 µg/mL | 250 µg/mL (≈ 1440 µM) | 7.81 µg/mL (≈ 45.1 µM) | 7.81 µg/mL (≈ 45.1 µM) | 7.81 µg/mL (≈ 45.1 µM) | 3.9 µg/mL (≈ 22.5 µM) | > 250 µg/mL | 125 µg/mL (≈ 722 µM) | 62.5 µg/mL (≈ 361 µM) | 15.6 µg/mL (≈ 90.3 µM) | > 10 µg/mL | GI50 (MCF7): > 10 µg/mL; MFC (Trichophyton rubrum): 7.81 µg/mL (≈ 45.1 µM); MIC (Trichophyton rubrum): 3.9 µg/mL (≈ 22.5 µM) |
